Test results published in ChEMBL document CHEMBL3779771, “Chiral Dihydrobenzofuran Acids Show Potent Retinoid X Receptor-Nuclear Receptor Related 1 Protein Dimer Activation” (J Med Chem, 2016).
The source made the active and inactive calls. The rule behind the calls is not given here.

How the values were obtained:
[1] = biological target: T1, Retinoic acid receptor RXR-alpha (Homo sapiens, UniProt P19793); test: (§1) Agonist activity at histidine-tagged ligand binding domain of human RXRalpha expressed in Escherichia coli BL21 (DE3) by luciferase reporter gene assay
T1 sequence (P19793 whole entry): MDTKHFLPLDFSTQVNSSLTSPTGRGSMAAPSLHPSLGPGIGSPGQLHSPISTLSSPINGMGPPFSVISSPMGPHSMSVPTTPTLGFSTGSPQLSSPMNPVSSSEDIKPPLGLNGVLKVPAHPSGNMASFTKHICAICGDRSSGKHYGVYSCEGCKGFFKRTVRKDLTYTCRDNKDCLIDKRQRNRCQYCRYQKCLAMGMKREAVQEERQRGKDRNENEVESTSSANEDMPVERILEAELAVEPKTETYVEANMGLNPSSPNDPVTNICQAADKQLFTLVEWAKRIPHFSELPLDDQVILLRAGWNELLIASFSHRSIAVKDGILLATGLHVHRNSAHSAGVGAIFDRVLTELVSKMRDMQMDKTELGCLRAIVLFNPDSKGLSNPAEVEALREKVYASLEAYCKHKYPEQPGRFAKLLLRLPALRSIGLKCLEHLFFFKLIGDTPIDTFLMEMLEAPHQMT

[2] = biological target: T2, Retinoic acid receptor RXR-alpha (Homo sapiens) (UniProt P19793); test: Agonist activity at histidine-tagged ligand binding domain of human RXRalpha expressed in Escherichia coli BL21 (DE3) by luciferase reporter gene assay relative to bexarotene
T2 sequence (whole entry): T1 sequence (P19793 whole entry)

[3] = biological target: T3, Estrogen receptor (Homo sapiens) (UniProt P03372); test: Activation of estrogen receptor (unknown origin)
T3 sequence (whole entry): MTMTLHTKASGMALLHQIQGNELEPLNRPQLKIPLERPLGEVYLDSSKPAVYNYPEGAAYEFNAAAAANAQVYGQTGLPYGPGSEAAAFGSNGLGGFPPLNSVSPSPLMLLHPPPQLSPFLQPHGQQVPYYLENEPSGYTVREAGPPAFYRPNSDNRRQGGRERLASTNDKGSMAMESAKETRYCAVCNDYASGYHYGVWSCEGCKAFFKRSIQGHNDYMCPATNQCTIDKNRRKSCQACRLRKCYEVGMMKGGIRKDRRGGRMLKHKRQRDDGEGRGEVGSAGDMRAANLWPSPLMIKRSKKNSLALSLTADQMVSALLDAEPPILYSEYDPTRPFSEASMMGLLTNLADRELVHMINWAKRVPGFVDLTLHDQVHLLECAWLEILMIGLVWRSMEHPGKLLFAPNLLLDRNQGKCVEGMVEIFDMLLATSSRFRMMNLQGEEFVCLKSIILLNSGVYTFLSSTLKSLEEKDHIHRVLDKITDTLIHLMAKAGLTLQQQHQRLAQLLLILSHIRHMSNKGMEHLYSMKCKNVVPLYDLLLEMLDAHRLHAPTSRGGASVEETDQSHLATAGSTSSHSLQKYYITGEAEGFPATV

[4] = biological target: Retinoic acid receptor (Homo sapiens) (UniProt P13631+P10826+P10276); test: Activation of RAR (unknown origin); format: protein assay
Retinoic acid receptor (Homo sapiens), sequence (P10276 whole entry, looked up): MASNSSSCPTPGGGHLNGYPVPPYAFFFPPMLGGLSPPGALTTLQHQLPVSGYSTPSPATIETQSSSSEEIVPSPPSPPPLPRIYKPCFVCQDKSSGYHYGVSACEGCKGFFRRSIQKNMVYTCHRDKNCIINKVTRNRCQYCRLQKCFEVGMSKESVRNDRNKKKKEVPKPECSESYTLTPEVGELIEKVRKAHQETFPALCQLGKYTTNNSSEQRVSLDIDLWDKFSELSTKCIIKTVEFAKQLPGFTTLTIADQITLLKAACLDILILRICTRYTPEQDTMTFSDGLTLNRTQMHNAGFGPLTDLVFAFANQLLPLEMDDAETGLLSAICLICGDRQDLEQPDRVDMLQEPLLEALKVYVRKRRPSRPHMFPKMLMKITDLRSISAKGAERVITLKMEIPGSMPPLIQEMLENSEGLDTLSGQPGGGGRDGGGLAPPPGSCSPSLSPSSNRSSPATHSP
Retinoic acid receptor (Homo sapiens), sequence (P10826 whole entry, looked up): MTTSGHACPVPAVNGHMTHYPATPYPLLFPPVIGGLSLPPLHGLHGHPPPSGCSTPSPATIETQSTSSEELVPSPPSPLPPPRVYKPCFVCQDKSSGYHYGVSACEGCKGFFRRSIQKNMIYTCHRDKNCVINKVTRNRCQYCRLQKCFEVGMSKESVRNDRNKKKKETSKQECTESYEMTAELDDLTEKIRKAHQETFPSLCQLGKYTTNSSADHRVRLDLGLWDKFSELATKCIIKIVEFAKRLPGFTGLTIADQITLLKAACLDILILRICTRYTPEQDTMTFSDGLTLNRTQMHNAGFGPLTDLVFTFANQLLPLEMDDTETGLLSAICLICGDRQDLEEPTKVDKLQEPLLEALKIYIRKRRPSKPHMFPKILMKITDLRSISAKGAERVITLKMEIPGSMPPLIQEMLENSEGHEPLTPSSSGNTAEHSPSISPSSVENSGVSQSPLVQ
Retinoic acid receptor (Homo sapiens), sequence (P13631 whole entry, looked up): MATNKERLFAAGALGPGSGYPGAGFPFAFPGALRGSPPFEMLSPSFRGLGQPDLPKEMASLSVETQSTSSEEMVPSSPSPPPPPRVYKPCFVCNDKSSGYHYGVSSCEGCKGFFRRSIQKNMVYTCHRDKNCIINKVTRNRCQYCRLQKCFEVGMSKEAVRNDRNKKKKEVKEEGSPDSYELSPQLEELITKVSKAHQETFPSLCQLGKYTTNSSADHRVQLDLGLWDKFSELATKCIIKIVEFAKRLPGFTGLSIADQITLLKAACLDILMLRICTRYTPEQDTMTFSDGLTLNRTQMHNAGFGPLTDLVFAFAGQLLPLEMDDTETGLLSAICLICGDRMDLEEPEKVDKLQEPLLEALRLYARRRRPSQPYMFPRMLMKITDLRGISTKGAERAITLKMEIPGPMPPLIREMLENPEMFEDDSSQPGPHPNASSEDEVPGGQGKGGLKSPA

[5] = biological target: T2, Retinoic acid receptor RXR-alpha (Homo sapiens); test: as §1
[6] = biological target: T4, Nuclear receptor subfamily 4 group A member 2/Retinoic acid receptor RXR-alpha (Homo sapiens, UniProt P19793+P43354); test: Agonist activity at Renilla luciferase/GFP2-tagged RXRalpha/Nurr1 (unknown origin) expressed in HEK293T cells by BRET2 assay; format: cell-based, HEK-293T
T4 sequence (P43354 whole entry, one chain of several): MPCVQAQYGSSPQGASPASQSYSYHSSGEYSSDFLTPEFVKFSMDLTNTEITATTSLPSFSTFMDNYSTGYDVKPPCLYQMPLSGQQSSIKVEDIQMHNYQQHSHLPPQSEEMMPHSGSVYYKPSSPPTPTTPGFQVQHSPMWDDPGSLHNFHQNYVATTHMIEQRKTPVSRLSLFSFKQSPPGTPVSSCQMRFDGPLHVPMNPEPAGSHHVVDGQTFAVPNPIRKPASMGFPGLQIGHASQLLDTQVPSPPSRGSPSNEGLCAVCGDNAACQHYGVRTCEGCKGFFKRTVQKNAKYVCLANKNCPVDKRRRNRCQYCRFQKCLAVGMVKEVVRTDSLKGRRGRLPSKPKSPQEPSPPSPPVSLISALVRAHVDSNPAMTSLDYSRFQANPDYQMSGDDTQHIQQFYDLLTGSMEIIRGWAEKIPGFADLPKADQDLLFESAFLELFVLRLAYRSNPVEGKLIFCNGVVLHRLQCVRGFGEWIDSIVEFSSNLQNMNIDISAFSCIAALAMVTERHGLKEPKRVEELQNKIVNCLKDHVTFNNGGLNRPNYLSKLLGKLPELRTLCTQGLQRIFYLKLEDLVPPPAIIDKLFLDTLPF

[7] = biological target: T4, Nuclear receptor subfamily 4 group A member 2/Retinoic acid receptor RXR-alpha; test: Agonist activity at Renilla luciferase/GFP2-tagged RXRalpha/Nurr1 (unknown origin) expressed in HEK293T cells by BRET2 assay relative to bexarotene; format: cell-based; conditions: HEK-293T
Method in brief: (§2)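 BRET2 assay with RXR and Nurr1 receptors tagged with GFP and Renilla luciferase, run in whole cells. Potency is given as pEC50, the negative log of molar EC50. Agonist efficacy is expressed relative to bexarotene, set at 100%. Values are mean ± SD of at least three independent experiments.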

[8] = biological target: T2, Retinoic acid receptor RXR-alpha (Homo sapiens); test: Agonist activity at Renilla luciferase/GFP2-tagged RXRalpha homodimer (unknown origin) expressed in HEK293T cells by BRET2 assay relative to bexarotene; format: cell-based; conditions: HEK-293T; method in brief: as §2
[9] = biological target: T1, Retinoic acid receptor RXR-alpha; test: Agonist activity at Renilla luciferase/GFP2-tagged RXRalpha homodimer (unknown origin) expressed in HEK293T cells by BRET2 assay; format: cell-based, HEK-293T
Homo sapiens = species: Homo sapiens; test: Selectivity ratio of EC50 for Renilla luciferase/GFP2-tagged RXRalpha homodimer (unknown origin) to EC50 for Renilla luciferase/GFP2-tagged RXRalpha/Nurr1 (unknown origin)

Row | Compound | EC50 [1] | Efficacy [2] | Activity [3] | Activity [4] | pEC50 [5] | EC50 [6] | Efficacy [7] | Efficacy [8] | EC50 [9] | Ratio EC50 (Homo sapiens)
1 | CC1(C)CCC(C)(C)c2cc3c(cc21)OC1CCCCC31c1ccc(C(=O)O)cc1 (racemic) | 0.0501 µM | 96% | inactive | inactive | – | – | – | – | – | –
2 | CC1(C)CCC(C)(C)c2cc3c(cc21)O[C@H]1CCCCC[C@]31c1ccc(C(=O)O)cc1 (racemic) | – | – | – | – | inactive | – | – | – | – | –
3 | CC1(C)CCC(C)(C)c2cc3c(cc21)OC1CCCC31c1ccc(C(=O)O)cc1 (racemic) | 0.0251 µM | 65% | inactive | inactive | – | – | – | – | – | –
4 | CC1(C)CCC(C)(C)c2cc3c(cc21)O[C@H]1CCC[C@@]31c1ccc(C(=O)O)cc1 | 1 µM | 59% | – | – | – | 0.501 µM | 49% | inactive | – | –
5 | CC1(C)CCC(C)(C)c2cc3c(cc21)OC1CCCCC31c1ccc(C(=O)O)c(F)c1 (racemic) | 0.0501 µM | 88% | inactive | inactive | – | – | – | – | – | –
6 | CC1(C)CCC(C)(C)c2cc3c(cc21)O[C@@H]1CCCC[C@]31c1ccc(C(=O)O)cc1 | 0.02 µM | 94% | – | – | – | 0.0126 µM | 96% | 80% | 0.0158 µM | –
7 | CC1(C)CCC(C)(C)c2cc3c(cc21)O[C@H]1CCCC[C@@]31c1ccc(C(=O)O)cc1 | – | – | – | – | inactive | > 3.16 µM | 92% | inactive | – | –
8 | CC1(C)CCC(C)(C)c2cc3c(cc21)OC1CCCCC31c1ccc(O)cc1 (racemic) | – | – | – | – | inactive | – | – | – | – | –
9 | CC1(C)CCC(C)(C)c2cc3c(cc21)O[C@H]1CCCCC[C@@]31c1ccc(C(=O)O)cc1 (racemic) | 0.126 µM | 47% | inactive | inactive | – | – | – | – | – | –
10 | CC1(C)CCC(C)(C)c2cc3c(cc21)O[C@@H]1CCC[C@]31c1ccc(C(=O)O)cc1 | 0.00631 µM | 119% | – | – | – | 0.0126 µM | 111% | 85% | 0.0251 µM | 3
